hERG rescue: hERG (human) protection from proarrhythmic block | Q12809 | CHO-hERG, FluxOR thallium flux, dofetilide IC70 present | activation (rescue from dofetilide block), less the hit threshold, % at 10 µM | 310,000 tested, 0.51% active | AID 1511;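 active = activation above the mean of controls blocked by dofetilide plus 5 SD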;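 also: thallium influx through hERG after potassium depolarization seen as dye fluorescence rise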
KCNQ1 pot: human KCNQ1 channel potentiation or activation | CHO-K1 KCNQ1, thallium flux FluxOR fluorescence; active compounds read high | B-score at 10 µM | 310,000 tested, 0.35% active;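 active = fluorescence ratio B-score, a plate-corrected score, at least three library SD, with initial intensity B-score within 5 SD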
Target sequence (P51787 whole entry, looked up): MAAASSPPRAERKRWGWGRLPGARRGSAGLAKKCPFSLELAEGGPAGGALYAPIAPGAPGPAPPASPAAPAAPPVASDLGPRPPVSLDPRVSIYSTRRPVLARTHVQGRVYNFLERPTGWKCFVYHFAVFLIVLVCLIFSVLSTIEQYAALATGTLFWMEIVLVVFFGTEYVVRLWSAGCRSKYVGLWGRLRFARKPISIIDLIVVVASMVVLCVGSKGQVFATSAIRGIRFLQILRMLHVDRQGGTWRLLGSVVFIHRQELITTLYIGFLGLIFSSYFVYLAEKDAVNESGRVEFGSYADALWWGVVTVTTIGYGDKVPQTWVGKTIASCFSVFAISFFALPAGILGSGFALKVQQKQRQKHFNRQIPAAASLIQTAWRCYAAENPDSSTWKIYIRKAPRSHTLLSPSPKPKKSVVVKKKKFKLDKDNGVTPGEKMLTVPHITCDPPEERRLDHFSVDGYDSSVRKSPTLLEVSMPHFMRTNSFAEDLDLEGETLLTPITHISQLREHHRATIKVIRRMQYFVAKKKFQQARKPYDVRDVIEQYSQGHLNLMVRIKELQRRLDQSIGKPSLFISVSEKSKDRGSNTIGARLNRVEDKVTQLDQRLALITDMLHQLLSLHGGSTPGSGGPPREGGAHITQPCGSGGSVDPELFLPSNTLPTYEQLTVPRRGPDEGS
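assay system = KCNQ1-transfected CHO-K1 cells | medium = assay buffer with matched DMSO | probe or stimulus = depolarizing K+/Tl+ stimulus, K2SO4 and Tl2SO4 each 12.5 mM in 5x stock | dosing = single dose | incubation = dye 90 min, compound 20 min, room temperature | detection = kinetic FluxOR fluorescence, 10 s baseline plus 110 s post-stimulus | evaluation = ratio B score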
KCNQ1 block: inhibitors of human KCNQ1 potassium channel. CHO-K1 KCNQ1, FluxOR thallium flux fluorescence; active compounds read high. B-score at 10 µM. 310,000 tested, 1.3% active. AID 2642;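 active = compounds whose thallium flux B-score, printed positive for inhibition, exceeds three library SD while starting fluorescence stays within three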;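 also: channel opened by potassium depolarization with thallium stimulus after 20 min compound exposure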
KCNK9 inh: inhibitors of human KCNK9 two-pore domain potassium channel | HEK293 KCNK9, FluxOR thallium flux fluorescence; active compounds read low | Q9NPC2 | 310,000 tested, 1.2% active | B-score at 10 µM;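 active = ratio B-score over 3 SD below the library mean, with starting fluorescence within 5 SD of its mean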;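 also: negative B-score means less thallium flux so channel inhibition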
KCNK3 block: human KCNK3 channel inhibition, primary screen; O14649; CHO-KCNK3 thallium flux, FluxOR fluorescence; active compounds read low; B-score at 10 µM; 340,000 tested, 0.84% active; AID 602410;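 active = B-score under library mean minus 4 SD, starting fluorescence ratio at most library mean plus 5 SD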;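 also: more negative B-score means stronger inhibition of thallium flux through KCNK3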
The depositor's hits bear a star; i = inactive; x = not tested or not shown. Most compounds without a hit are left out; they make up all but 3.1% or so of the library.

SMILES	hERG rescue	KCNQ1 pot	KCNQ1 block	KCNK9 inh	KCNK3 block
O=C(CNC(=O)c1cccc(-n2cnnn2)c1)Nc1ccc(F)c(F)c1	x	x	x	x	i
O=C(CCc1c[nH]c2ccccc12)N[C@@H](Cc1c[nH]c2ccc(O)cc12)C(=O)O	2	i	i	i	i
Cc1nnc(SCc2cc(=O)oc3cc(O)ccc23)n1Cc1ccccc1	11*	i	i	i	i
N#CC1=C(N)NC(SCC(=O)c2ccccc2)=C(C#N)C12CCCC2	-14	i	i	i	i
CCOC(=O)CNC(=O)COc1coc(CN2CCN(c3ccc(F)cc3)CC2)cc1=O	-1	i	i	i	i
CCC(C)c1ccc(S(=O)(=O)N2CCN(C(=O)c3ccc(Cl)c(S(=O)(=O)N4CCOCC4)c3)CC2)cc1 (stereo not drawn)	x	x	x	x	-9.6*
O=C(Cn1cnc2c(oc3ccccc32)c1=O)N1CCN(c2ccccc2)CC1	9.4*	i	i	i	i
Cc1occc1-c1nnc(SCC(=O)c2c(N)n(C3CC3)c(=O)[nH]c2=O)n1C	x	x	x	x	i
CCN(Cc1ccncc1)C(=O)c1cc(COc2ccc(F)cc2Cl)on1	-4	i	i	i	i
NC(=O)C1CCN(C(=O)CSc2nc3ccccc3s2)CC1	5.6*	i	i	i	i
CCOC(=O)C1CCCN(Cc2ccc(O)c(OC)c2)C1 (stereo not drawn)	-10	i	i	i	i
CC(C)c1nc2sc3c(=O)[nH]c(=S)[nH]c3c2c2c1CCC2	-3	21*	i	i	x
COc1ccccc1NC(=O)Cc1nnc(SCC(=O)c2ccccc2)n1C	0	i	i	i	i
Cc1cccc(-c2nc(CS(=O)CC(=O)NCc3cccs3)c(C)o2)c1 (stereo not drawn)	-11	i	i	i	i
CCNc1ccc(Br)cc(C(=O)/C=C/c2c(Cl)cccc2Cl)c1=O	-23	i	6*	i	-9*
Cc1ccc(NC(=O)c2c(Cl)n(C)c3ccccc23)cc1	-3	i	i	-7.1*	i
CC(C)(C)OC(=O)N(Cc1ccccc1)Cc1cccc(OCc2cccc(NC(=O)c3ccccc3)c2)c1	x	x	x	x	i
Nc1nc(SCC(=O)Nc2ccc([N+](=O)[O-])cc2)[nH]c(=O)c1NC(=O)c1ccc(Br)o1	0	i	i	i	i
O=C(Oc1ccc2c(=O)c(Oc3ccc4ccccc4c3)coc2c1)c1cncc(Br)c1	11*	i	i	i	i
COc1cccc(OC)c1C(=O)OCC(=O)N1CCC(Cc2ccccc2)CC1	x	x	x	x	i
COCCOc1cc(NC(=O)c2cccc(OC)c2)c(Cl)cc1Cl	-5	i	i	i	i
C=CCn1c(-c2cc(-c3ccc(C)cc3)nc3ccccc23)n[nH]c1=S	5.8*	i	i	i	i
Cc1cc(Br)ccc1OCC(=O)NNC(=O)C(=O)Nc1ccccc1	51*	92*	i	i	i
CC(=O)c1ccc(OCc2cc(C(=O)N3CCC(Oc4ccccc4C)CC3)no2)cc1	-3	i	i	i	i
COc1cccc(CNC(=O)C2CCN(S(=O)(=O)c3cccc4nonc34)CC2)c1	-5	i	i	i	i
SMILES	hERG rescue	KCNQ1 pot	KCNQ1 block	KCNK9 inh	KCNK3 block
CSc1ccccc1NC(=O)CN(C)CC(=O)NCc1ccccc1	-2	i	i	i	i
COc1ccc(C(=O)Oc2cc(/C=N/NS(=O)(=O)c3ccccc3)ccc2OC)cc1	-4	i	i	i	i
NS(=O)(=O)c1ccc(-c2cccc(/C=C3\SC(=O)NC3=O)c2)cc1	-12	i	i	i	i
CCC(=O)c1ccc(OCC(=O)OCC(=O)c2cc(C)n(CC3CCCO3)c2C)cc1 (stereo not drawn)	-16	i	i	i	i
CCCCn1c(-c2csc3ccccc23)n[nH]c1=S	-11	i	i	i	i
CC(C)n1c(SCC(=O)NC2CC2)nnc1C1CC1	-5	i	i	i	i
Cn1cc(/C=C/c2cc[n+](C)cc2)c2cc(Cl)ccc21	-32	i	12*	i	i
CC(/C=N/n1c(-c2ccc(C)cc2)n[nH]c1=S)=C\c1ccco1	-6	10*	i	i	i
COc1ccccc1OCc1nc(C#N)c(N2CCCC2)o1	-13	i	i	i	i
CCOC(=O)/C(C#N)=C/c1c(N2CCN(c3cccc(Cl)c3)CC2)nc2c(C)cccn2c1=O	-11	i	6*	i	i
Cc1c(C)n(Cc2ccc(F)cc2)c2ccc(C(=O)N3CCN(c4ccccn4)CC3)cc12	-9	i	6*	i	i
CCCCCCCCCCn1ccc(=N)cc1	-24	i	9*	i	i
COCCN(CCOC)Cc1c(O)ccc2c3c(c(=O)oc12)CCC3	-7	i	i	-7.1*	i
COc1ccc(C(=O)NNC(=O)C(=O)Nc2ccc(C)cc2)cc1	15*	41*	i	i	i
CCc1cccc2c(C(=O)CN3C(=O)N(C)C4(CCCCC4)C3=O)c[nH]c12	x	x	x	x	i
O=C(COc1ccc2c3c(c(=O)oc2c1)CCC3)Nc1ccc(CN2CCOCC2)cc1	-9	i	i	i	i
Cc1ccc(F)c([C@H]2[C@@H]3C=CCC[C@@]3(C)C(=O)N2Cc2ccccc2)c1	-6	i	8*	i	i
O=C(N/N=C/c1ccc(Cl)cc1)c1cc(-c2cccnc2)nc2ccccc12	-4	i	i	i	i
O=C(/C=C/c1ccco1)N(Cc1cccc(F)c1)C1CCS(=O)(=O)C1 (stereo not drawn)	-9	i	i	i	i
CCCCOC(=O)C[N+](C)(C)CCOC1CC2CCC1(C)C2(C)C (stereo not drawn)	-13	i	7*	i	i
O=C(CCC(=O)c1ccc(Cl)cc1)OCC(=O)c1ccccc1	8.9*	i	i	i	i
COc1ccc(Cl)cc1C(=O)Nc1ccc(NC(C)=O)cc1	-2	i	i	i	i
CCN(CC)CCCN(C(=O)c1cccc(C)c1)c1nc(-c2ccc(OC)cc2)cs1	-14	i	i	i	i
